In experiment [1] the target is Sodium-dependent dopamine transporter (Rattus norvegicus, UniProt P23977). As to the kind of experiment: Displacement of [3H]WIN35428 from DAT in Sprague-Dawley rat brain homogenates after 1 hr by scintillation counting. Format: tissue-based. The essentials:
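Male Sprague-Dawley rats (200–250 g); caudate-putamen homogenised in ice-cold modified Krebs-HEPES buffer pH 7.4, washed by repeated 20,000 × g spins; fresh membranes ~0.3% w/v (150–300 µg protein). Nonspecific: 100 µM cocaine.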
Background: In a radioligand displacement assay an active substance lowers the binding of a labelled ligand.

For another experiment, the target named is Transporter (Rattus norvegicus, UniProt Q63380). As to the kind of experiment: Displacement of [3H]nisoxetine from NET in Sprague-Dawley rat brain cortex membranes after 1 hr. Format: cell membranes, Membrane. The essentials:
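Rat frontal cortex membranes in 50 mM Tris, 120 mM NaCl, 5 mM KCl, pH 7.4, washed at 50,000 × g, 8 mg wet tissue/tube. 0.5 nM [3H]nisoxetine, 1 h on ice; GF/B filters presoaked in 0.05% PEI. Nonspecific: 1 µM desipramine. Compounds first screened at 1 µM for displacement.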

Experiment [2] deals with Sodium-dependent serotonin transporter (Rattus norvegicus, UniProt P31652). As to the kind of experiment: Displacement of [3H]citalopram from SERT in Sprague-Dawley rat brain homogenates after 60 mins by liquid scintillation counting. The experiment is classed as tissue-based. The essentials:
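Midbrain from male Sprague-Dawley rats (200–225 g), frozen, homogenised in 50 mM Tris with 120 mM NaCl, 5 mM KCl (pH 7.4, 25 °C), washed at 20,000 × g. Nonspecific: 1 µM citalopram. GF/B filters in polyethylenimine, liquid scintillation counting.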

Experiment [3] is filed under the species Rattus norvegicus. Description: Selectivity ratio of Ki for NET in Sprague-Dawley rat brain cortex membranes to Ki for DAT in Sprague-Dawley rat brain homogenates. Format: cell membranes. Particulars: Membrane.
Experiment [4] is filed under the species Rattus norvegicus. Description: Selectivity ratio of Ki for SERT in Sprague-Dawley rat brain homogenates to Ki for DAT in Sprague-Dawley rat brain homogenates. Format: tissue-based.
The nature of experiment [5]: Selectivity ratio of DAT over SERT.

The record followed here is ChEMBL document CHEMBL1926677, “Further structure-activity relationship studies on 8-substituted-3-[2-(diarylmethoxyethylidenyl)]-8-azabicyclo[3.2.1]octane derivatives at monoamine transporters” (Bioorg Med Chem, 2011).

Chain of Transporter (Q63380 whole entry): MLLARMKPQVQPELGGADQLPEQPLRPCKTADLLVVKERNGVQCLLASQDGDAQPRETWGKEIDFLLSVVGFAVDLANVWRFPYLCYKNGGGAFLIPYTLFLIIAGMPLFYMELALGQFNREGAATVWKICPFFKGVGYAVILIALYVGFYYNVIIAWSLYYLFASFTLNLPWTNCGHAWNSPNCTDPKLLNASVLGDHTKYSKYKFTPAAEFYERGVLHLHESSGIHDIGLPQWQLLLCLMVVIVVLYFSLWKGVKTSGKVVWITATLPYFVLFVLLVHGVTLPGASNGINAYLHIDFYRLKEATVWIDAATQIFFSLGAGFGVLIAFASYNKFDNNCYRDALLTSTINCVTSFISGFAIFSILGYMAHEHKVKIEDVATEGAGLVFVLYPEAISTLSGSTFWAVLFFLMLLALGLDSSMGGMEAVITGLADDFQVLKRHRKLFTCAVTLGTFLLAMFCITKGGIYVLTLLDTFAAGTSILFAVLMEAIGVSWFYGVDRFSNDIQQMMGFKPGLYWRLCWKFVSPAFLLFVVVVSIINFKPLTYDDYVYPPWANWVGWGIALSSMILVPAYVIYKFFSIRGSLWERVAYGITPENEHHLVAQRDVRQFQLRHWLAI
Chain of Sodium-dependent serotonin transporter (P31652 whole entry): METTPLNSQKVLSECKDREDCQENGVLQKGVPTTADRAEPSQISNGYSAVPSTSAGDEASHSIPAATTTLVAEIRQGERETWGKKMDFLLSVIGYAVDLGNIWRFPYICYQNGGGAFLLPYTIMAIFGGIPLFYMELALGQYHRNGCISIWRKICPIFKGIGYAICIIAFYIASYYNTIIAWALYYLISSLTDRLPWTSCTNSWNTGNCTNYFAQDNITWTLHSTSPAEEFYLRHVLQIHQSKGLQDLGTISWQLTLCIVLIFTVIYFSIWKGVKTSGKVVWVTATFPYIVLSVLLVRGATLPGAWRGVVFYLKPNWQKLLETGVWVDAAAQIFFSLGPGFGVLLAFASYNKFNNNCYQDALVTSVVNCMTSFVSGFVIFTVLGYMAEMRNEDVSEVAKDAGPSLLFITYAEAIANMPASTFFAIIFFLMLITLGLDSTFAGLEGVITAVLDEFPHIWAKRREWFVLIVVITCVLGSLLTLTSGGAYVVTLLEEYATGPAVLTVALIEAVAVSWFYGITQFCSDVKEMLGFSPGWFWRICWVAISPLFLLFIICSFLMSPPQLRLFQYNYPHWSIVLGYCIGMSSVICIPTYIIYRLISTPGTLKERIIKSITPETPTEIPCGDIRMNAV
Chain of Sodium-dependent dopamine transporter (P23977 whole entry): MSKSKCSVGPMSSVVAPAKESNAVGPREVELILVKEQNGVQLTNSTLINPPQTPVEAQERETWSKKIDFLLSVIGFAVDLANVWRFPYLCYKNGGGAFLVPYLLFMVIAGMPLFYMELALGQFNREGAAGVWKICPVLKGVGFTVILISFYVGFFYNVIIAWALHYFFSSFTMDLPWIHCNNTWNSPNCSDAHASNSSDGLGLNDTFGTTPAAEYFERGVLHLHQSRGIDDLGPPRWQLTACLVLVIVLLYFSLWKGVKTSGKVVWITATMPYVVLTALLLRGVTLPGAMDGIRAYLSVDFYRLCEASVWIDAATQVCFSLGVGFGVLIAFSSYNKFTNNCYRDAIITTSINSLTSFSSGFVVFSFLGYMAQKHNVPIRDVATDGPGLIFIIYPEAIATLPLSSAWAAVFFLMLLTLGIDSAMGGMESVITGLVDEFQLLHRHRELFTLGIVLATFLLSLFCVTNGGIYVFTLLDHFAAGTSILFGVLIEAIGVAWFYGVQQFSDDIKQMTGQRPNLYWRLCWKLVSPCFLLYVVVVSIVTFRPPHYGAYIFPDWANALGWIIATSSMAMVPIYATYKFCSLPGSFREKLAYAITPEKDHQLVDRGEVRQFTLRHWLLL

The term Ki denotes a measure of affinity in units of concentration, obtained from inhibition or displacement. Lower therefore signals tighter binding. For the compound `C=CCN1[C@@H]2CC[C@H]1C/C(=C/COC(c1ccc(F)cc1)c1ccc(F)cc1)C2`, the Ki in experiment [1] is 21 nM; at Transporter, 3120 nM; in experiment [2], 3460 nM. Moreover, the Ratio Ki in the experiment filed under Rattus norvegicus [3] was 149; in the experiment filed under Rattus norvegicus [4], 167.

Regarding `Cc1ccc(CN2[C@@H]3CC[C@H]2C/C(=C/COC(c2ccc(F)cc2)c2ccc(F)cc2)C3)cc1`, the Ki in experiment [1] amounted to 6.1 nM; on Transporter, 2750 nM; in experiment [2], 405 nM. In addition, the Ratio Ki in the experiment listed under Rattus norvegicus [3] was 450; in the experiment filed under Rattus norvegicus [4], 68.

In the case of `C(/COC(c1ccccc1)c1ccccc1)=C1/C[C@H]2CC[C@@H](C1)N2CCCc1ccccc1`, the Ratio in experiment [5] came to 300.

Consider `Fc1ccc(C(OC/C=C2\C[C@H]3CC[C@@H](C2)N3Cc2ccccc2)c2ccc(F)cc2)cc1`, for which, in experiment [2], the affinity corresponds to a Ki of 2220 nM.

Turning to `C(/COC(c1ccccc1)c1ccccc1)=C1/C[C@H]2CC[C@@H](C1)N2Cc1ccccc1`, the Ki in experiment [1] was 48 nM; at Transporter, 1390 nM; in experiment [2], 5420 nM. Moreover, in experiment [5], the Ratio was 300. The Ratio Ki in the experiment filed under Rattus norvegicus [3] was 29; in the experiment filed under Rattus norvegicus [4], 113.

In turn, `CN1[C@@H]2CC[C@H]1C/C(=C/COC(c1ccccc1)c1ccccc1)C2` came in with a Ki in experiment [1] of 130 nM. Besides, in experiment [5], the Ratio stood at 300.

In experiment [1], `CN1[C@@H]2CC[C@H]1C/C(=C/COC(c1ccc(F)cc1)c1ccc(F)cc1)C2` had a Ki of 19 nM. The Ratio in experiment [5] amounted to 300.

Turning to `Fc1ccc(C(OC/C=C2\C[C@H]3CC[C@@H](C2)N3CCCc2ccccc2)c2ccc(F)cc2)cc1`, the Ratio in experiment [5] came to 300.

In turn, `C(/COC(c1ccccc1)c1ccccc1)=C1/C[C@H]2CC[C@@H](C1)N2CC1CC1` displayed a Ki in experiment [1] of 169 nM.

`CCN1[C@@H]2CC[C@H]1C/C(=C/COC(c1ccccc1)c1ccccc1)C2` gave a Ki in experiment [1] of 286 nM.

As for `CCN1[C@@H]2CC[C@H]1C/C(=C/COC(c1ccc(F)cc1)c1ccc(F)cc1)C2`, the results for the Ki (in experiment [1]; at Transporter; in experiment [2]) were 40 nM, 3580 nM and 5960 nM, respectively. Further, the Ratio Ki in the experiment listed under Rattus norvegicus [3] turned out to be 89; in the experiment listed under Rattus norvegicus [4], 149.

On to `Fc1ccc(CN2[C@@H]3CC[C@H]2C/C(=C/COC(c2ccc(F)cc2)c2ccc(F)cc2)C3)cc1`, for which the Ki in experiment [1] is 4.9 nM; at Transporter, 3150 nM; in experiment [2], 1140 nM. The values for the Ratio Ki in the experiment listed under Rattus norvegicus [3] and in the experiment filed under Rattus norvegicus [4] were 643 and 234, respectively.

Take `C=CCN1[C@@H]2CC[C@H]1C/C(=C/COC(c1ccccc1)c1ccccc1)C2`: the inhibition constant Ki in experiment [1] was 143 nM.

`CCCN1[C@@H]2CC[C@H]1C/C(=C/COC(c1ccccc1)c1ccccc1)C2` displayed a Ki in experiment [1] of 245 nM.

With `Fc1ccc(C(OC/C=C2\C[C@H]3CC[C@@H](C2)N3Cc2ccc(Cl)cc2)c2ccc(F)cc2)cc1`, the Ki was 3.9 nM in experiment [1], 5300 nM on Transporter and 656 nM in experiment [2]. Further, the Ratio Ki was 1360 in the experiment filed under Rattus norvegicus [3] and 168 in the experiment listed under Rattus norvegicus [4].

In the case of `Clc1ccc(CN2[C@@H]3CC[C@H]2C/C(=C/COC(c2ccccc2)c2ccccc2)C3)cc1`, the Ki in experiment [1] worked out at 7.6 nM; at Transporter, 2710 nM; in experiment [2] it was 544 nM. Moreover, the figures for the Ratio Ki in the experiment filed under Rattus norvegicus [3] and in the experiment listed under Rattus norvegicus [4] were 554 and 72, respectively.

For the compound `Cc1ccc(CN2[C@@H]3CC[C@H]2C/C(=C/COC(c2ccccc2)c2ccccc2)C3)cc1`, the values for the Ki (in experiment [1]; at Transporter; in experiment [2]) were 13 nM, 1770 nM and 746 nM, respectively. For the same compound, the values for the Ratio Ki in the experiment listed under Rattus norvegicus [3] and in the experiment listed under Rattus norvegicus [4] were 136 and 57, respectively.

Take `Fc1ccc(C(OC/C=C2\C[C@H]3CC[C@@H](C2)N3CC2CC2)c2ccc(F)cc2)cc1`: the Ki in experiment [1] was found to be 4 nM; on Transporter, 2500 nM; in experiment [2], 4240 nM. Besides, the Ratio Ki stood at 625 in the experiment listed under Rattus norvegicus [3] and 1060 in the experiment listed under Rattus norvegicus [4].

Take `CCCN1[C@@H]2CC[C@H]1C/C(=C/COC(c1ccc(F)cc1)c1ccc(F)cc1)C2`: the Ki amounted to 41 nM in experiment [1], 2850 nM on Transporter and 5460 nM in experiment [2]. The Ratio Ki in the experiment listed under Rattus norvegicus [3] was 69; in the experiment listed under Rattus norvegicus [4], 133.

Turning to `Fc1ccc(CN2[C@@H]3CC[C@H]2C/C(=C/COC(c2ccccc2)c2ccccc2)C3)cc1`, the Ki in experiment [1] is 7 nM; at Transporter, 3340 nM; in experiment [2], 4090 nM. Besides, the Ratio Ki in the experiment filed under Rattus norvegicus [3] is 477; in the experiment filed under Rattus norvegicus [4], 585.

In turn, `C#CCN1[C@@H]2CC[C@H]1C/C(=C/COC(c1ccccc1)c1ccccc1)C2` returned a Ki in experiment [1] of 536 nM.
